Type in all cases: cell-based
Experiment [1] relates to eIF4E phosphorylation (MNK1/2 activity) in MDA-MB-231 cells. Nature of the experiment: western blot of eIF4E phosphorylation. Conditions: for inhibition of eIF4E phosphorylation: MDA-MB-231 cells, 24 h, western blot. In outline:
(§1)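 MDA-MB-231 cells were grown in DMEM with 10% heat-inactivated FBS and penicillin/streptomycin, seeded at 6000 cells/cm² 24 h before treatment. DMSO was kept below 0.5%, with DMSO as negative control. Immunoblotting used ECL detection, with β-actin (1:20 000) probed.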

The subject of a further experiment is MDA-MB-231 cells. The experiment can be described thus: crystal violet growth assay, MDA-MB-231. To be noted: MDA-MB-231, 72 h, up to 200 nM. The gist of the method:
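Cells kept in DMEM (4.5 g/L glucose) with 10% heat-inactivated FBS and penicillin/streptomycin at 37 °C, 5% CO2. Seeded at 6000 cells/cm², treated 24 h later for 72 h; DMSO kept below 0.5%, DMSO as negative control. Fixed 30 min in 4% formaldehyde, PBS washes, stained 15 min with 0.5% crystal violet, dye dissolved in 15% AcOH, OD 595 nm. Three independent experiments, standard deviation.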

Experiment [2] concerns MNK1 phosphorylation at T209/214 in MDA-MB-231 cells. The experiment can be described thus: western blot of MNK1 phosphorylation at T209/214 in MDA-MB-231 cells. Conditions: MDA-MB-231, 24 h. The gist of the method: as §1
For orientation: A western blot detects proteins with antibodies after separation by electrophoresis.

Experiment [3] concerns the target MNK1-eIF4G interaction in HEK-293 cells (Homo sapiens, UniProt Q9BUB5). Nature of the experiment: immunoprecipitation of endogenous eIF4G, MNK1-eIF4G interaction in HEK-293 cells. To be noted: HEK-293, 20 μM EB1 or 100 nM eFT508, UV irradiation and 40 min recovery. In outline:
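HEK-293 cells were treated 24 h with DMSO or inhibitor, then UV-irradiated (60 J/m²) and recovered 40 min at 37 °C. Anti-eIF4G was bound to protein A beads (4 h, 4 °C), then incubated overnight at 4 °C with about 2 mg precleared lysate. Beads were washed, boiled 5 min at 95 °C, and probed for MNK1 by immunoblot.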

The values below come from PMC9059116 (Journal of Medicinal Chemistry, 2022).

Structures are written as SMILES.

Sequence of MNK1-eIF4G interaction in HEK-293 cells (Q9BUB5 1-424 isoform Q9BUB5-2): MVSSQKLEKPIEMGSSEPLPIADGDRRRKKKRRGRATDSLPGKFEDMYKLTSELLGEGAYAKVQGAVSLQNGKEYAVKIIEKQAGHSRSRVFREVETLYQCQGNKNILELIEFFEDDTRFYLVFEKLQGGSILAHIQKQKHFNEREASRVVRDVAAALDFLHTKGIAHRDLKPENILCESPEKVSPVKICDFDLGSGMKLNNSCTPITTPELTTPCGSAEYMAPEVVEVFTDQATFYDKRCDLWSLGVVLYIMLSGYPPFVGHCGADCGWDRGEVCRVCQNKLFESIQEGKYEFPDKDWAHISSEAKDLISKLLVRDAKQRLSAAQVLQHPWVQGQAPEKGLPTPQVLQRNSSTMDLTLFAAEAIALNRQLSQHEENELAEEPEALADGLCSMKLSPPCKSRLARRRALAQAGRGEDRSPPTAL

For `Nc1n[nH]c2nc(-c3ccccc3)cc(-c3ccccc3)c12` [6b, 4,6-Diphenyl-1H-pyrazolo[3,4-b]pyridin-3-amine], the “inhibition of eIF4E phosphorylation after UV stimulation” value in experiment [1] (MDA-MB-231, pretreatment with inhibitor, UV irradiation, 40 min recovery) was “strongly inhibited eIF4E phosphorylation”. The “inhibition of eIF4E phosphorylation” value in experiment [1] was “clear inhibition of eIF4E phosphorylation”; in experiment [1] (listed as EB1), “more potent than CGP5738 but less active than the eFT508”.
In the case of `Cc1cc(Nc2cc(N)ncn2)c(=O)n2c1C(=O)NC21CCCCC1` [eFT508 (3), eFT508], the “inhibition of eIF4E phosphorylation” value in experiment [1] was “complete inhibition of eIF4E phosphorylation can be already observed at low nanomolar concentrations”. Moreover, the “effect on cell growth” value in the experiment with MDA-MB-231 cells is reported as “not able to inhibit the growth”. Further, the “effect on activating phosphorylation of MNK1 at T209/214” value in experiment [2] is given as “strongly induced phosphorylation of MNKs at T209/214”. The “effect on interaction between MNK1 and eIF4G” value in experiment [3] is “strongest interaction of eIF4G with MNK1”.
For the compound `Nc1ncnc2[nH]nc(Nc3ccc(F)cc3)c12` [CGP57380 (2), CGP57380], the “effect on activating phosphorylation of MNK1 at T209/214” value in experiment [2] is recorded as “strongly induced phosphorylation of MNKs at T209/214”.
